Tests used:
[1] = molecular target: T1, Metabotropic glutamate receptor 5 (Homo sapiens, UniProt P41594); test: Antagonistic activity against Metabotropic glutamate receptor 5 in [Ca2+] flux assay using glutamate (10 uM) as agonist; format: functional
Summary of the method: (§1)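 Functional mGlu5 antagonism was read as Ca²⁺ flux, with glutamate at 10 μM as agonist. Values come from n = 2–4 determinations, with SD < ±25%.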

[2] = molecular target: T2, Metabotropic glutamate receptor 5 (Rattus norvegicus, UniProt P31424); test: Binding affinity towards Metabotropic glutamate receptor was determined by displacing [3H]3-methoxy-5-(pyridin-2-ylethynyl)pyridine from rat cortical membranes
T2 sequence (P31424 whole entry): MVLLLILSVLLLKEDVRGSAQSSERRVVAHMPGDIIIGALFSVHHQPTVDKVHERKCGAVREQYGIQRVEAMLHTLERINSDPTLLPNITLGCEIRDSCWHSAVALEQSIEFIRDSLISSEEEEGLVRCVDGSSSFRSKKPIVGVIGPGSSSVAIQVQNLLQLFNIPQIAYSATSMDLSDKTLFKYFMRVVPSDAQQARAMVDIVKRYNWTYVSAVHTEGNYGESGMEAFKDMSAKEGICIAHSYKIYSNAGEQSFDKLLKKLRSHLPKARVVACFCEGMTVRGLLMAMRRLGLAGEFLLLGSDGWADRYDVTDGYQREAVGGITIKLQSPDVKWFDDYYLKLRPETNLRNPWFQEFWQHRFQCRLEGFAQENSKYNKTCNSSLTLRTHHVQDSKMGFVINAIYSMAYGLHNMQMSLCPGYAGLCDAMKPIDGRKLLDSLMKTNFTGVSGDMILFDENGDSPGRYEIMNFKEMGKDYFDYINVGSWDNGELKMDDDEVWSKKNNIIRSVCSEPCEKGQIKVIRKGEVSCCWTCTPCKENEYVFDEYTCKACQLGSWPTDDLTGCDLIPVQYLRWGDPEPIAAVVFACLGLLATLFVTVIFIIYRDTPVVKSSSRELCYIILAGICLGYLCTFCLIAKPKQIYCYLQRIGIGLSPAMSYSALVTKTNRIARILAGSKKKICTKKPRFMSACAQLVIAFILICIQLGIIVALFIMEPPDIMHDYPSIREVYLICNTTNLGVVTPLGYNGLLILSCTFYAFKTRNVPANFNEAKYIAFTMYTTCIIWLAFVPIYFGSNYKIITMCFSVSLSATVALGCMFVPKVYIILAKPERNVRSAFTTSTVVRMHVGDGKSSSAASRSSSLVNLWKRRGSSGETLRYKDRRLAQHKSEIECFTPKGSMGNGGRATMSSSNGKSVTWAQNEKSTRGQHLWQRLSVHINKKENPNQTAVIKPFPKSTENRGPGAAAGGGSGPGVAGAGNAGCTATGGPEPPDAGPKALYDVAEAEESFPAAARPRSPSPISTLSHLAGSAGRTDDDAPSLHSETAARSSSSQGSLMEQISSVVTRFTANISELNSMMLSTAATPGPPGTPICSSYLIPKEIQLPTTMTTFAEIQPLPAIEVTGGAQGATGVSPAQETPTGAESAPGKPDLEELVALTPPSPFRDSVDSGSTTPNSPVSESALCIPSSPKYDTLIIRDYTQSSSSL
Summary of the method: (§2)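 Radioligand displacement of [³H]-3-methoxy-5-(pyridin-2-ylethynyl)pyridine used rat cortical membranes. Values come from n = 2–4 determinations, with SD < ±25%.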

[3] = molecular target: Metabotropic glutamate receptor 5 (Rattus norvegicus) (UniProt P31424); test: Percent occupancy of the Metabotropic glutamate receptor 5 by the [3H]3-methoxy-5-(pyridin-2-ylethynyl)pyridine ligand 1 hr post-administration of 10 mg/kg compound ip; format: organism-based; set-up: dose 10 mg/kg
Sequence of Metabotropic glutamate receptor 5 (Rattus norvegicus) (P31424 21-1203 limits assumed): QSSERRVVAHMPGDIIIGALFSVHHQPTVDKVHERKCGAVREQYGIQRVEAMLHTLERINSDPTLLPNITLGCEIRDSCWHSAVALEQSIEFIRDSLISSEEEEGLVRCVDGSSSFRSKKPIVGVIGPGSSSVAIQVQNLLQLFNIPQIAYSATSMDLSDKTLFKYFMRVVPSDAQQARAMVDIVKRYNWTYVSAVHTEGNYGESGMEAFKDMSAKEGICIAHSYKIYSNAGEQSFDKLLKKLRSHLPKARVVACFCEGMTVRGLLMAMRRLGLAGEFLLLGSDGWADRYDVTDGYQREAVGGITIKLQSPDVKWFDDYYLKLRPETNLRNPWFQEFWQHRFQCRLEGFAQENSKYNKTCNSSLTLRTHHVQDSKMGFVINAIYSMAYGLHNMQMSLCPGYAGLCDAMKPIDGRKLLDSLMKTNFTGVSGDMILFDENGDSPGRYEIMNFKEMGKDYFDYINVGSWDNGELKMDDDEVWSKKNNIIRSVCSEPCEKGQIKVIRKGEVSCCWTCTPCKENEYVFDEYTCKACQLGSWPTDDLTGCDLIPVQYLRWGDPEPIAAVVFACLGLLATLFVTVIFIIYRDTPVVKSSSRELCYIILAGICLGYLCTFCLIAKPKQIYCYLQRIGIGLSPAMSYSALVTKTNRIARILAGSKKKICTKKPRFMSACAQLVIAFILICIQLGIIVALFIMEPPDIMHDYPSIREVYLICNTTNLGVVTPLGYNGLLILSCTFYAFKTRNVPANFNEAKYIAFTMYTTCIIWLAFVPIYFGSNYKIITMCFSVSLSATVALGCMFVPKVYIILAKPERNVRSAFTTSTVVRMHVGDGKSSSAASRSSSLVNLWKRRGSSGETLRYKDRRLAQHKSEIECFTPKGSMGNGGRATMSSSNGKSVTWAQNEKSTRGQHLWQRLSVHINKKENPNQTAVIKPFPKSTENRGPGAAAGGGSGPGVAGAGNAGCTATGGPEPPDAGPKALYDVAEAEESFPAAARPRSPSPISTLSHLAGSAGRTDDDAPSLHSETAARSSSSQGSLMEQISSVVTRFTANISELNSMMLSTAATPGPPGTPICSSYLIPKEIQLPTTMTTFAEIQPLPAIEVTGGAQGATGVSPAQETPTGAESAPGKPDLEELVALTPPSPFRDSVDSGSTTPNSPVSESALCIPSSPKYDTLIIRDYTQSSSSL
Summary of the method: (§3)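 Rats were dosed ip at 10 mg/kg in PEG 400/water (1:1 v/v), given as a solution or a suspension. Receptor occupancy, hippocampus drug level and plasma drug level were measured 1 h after dosing.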

[4] = Level in rat brain after 1 hr following 10 mg/kg dose ip; format: ADME, organism-based; set-up: dose 10 mg/kg, route intraperitoneal; conditions: read-out: Level; summary of the method: as §3
[5] = Plasma level after 1 hr following 10 mg/kg dose ip; format: ADME, organism-based; set-up: dose 10 mg/kg, route intraperitoneal; conditions: rat, read-out: Level; summary of the method: as §3
[6] = molecular target: T2, Metabotropic glutamate receptor 5; test: Binding affinity towards Metabotropic glutamate receptor was determined by displacing [3H]3-methoxy-5-(pyridin-2-ylethynyl)pyridine from rat cortical membranes; NA=Not active; summary of the method: as §2
[7] = molecular target: T1, Metabotropic glutamate receptor 5; test: Antagonistic activity against Metabotropic glutamate receptor 5 in [Ca2+] flux assay using glutamate (10 uM) as agonist; NA=Not active; format: functional; summary of the method: as §1
[8] = Plasma clearance after i.v. dosing at 1 mg/kg, p.o. dosing at 1 mg/kg. In solution of PEG 400/water in dog; format: ADME, organism-based, Canis lupus familiaris; conditions: iv, read-out: Clp
[9] = Maximum concentration after i.v. dosing at 1 mg/kg, p.o. dosing at 1 mg/kg. In solution of PEG 400/water in dog; format: ADME, organism-based, Canis lupus familiaris; conditions: in vivo, po
[10] = Maximum concentration after i.v. dosing at 2 mg/kg, p.o. dosing at 10 mg/kg. In solution of PEG 400/water in rat; format: ADME, organism-based; conditions: in vivo, po
Summary of the method: (§4)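 Rats were dosed iv at 2 mg/kg and orally at 10 mg/kg, in solution in PEG 400/water (1:1 v/v).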

[11] = Maximum concentration after i.v. dosing at 1 mg/kg, p.o. dosing at 1 mg/kg. In solution of PEG 400/water in monkey; format: ADME, organism-based; conditions: cercopithecidae, in vivo, po
[12] = Plasma clearance after i.v. dosing at 2 mg/kg, p.o. dosing at 10 mg/kg. In solution of PEG 400/water in rat; format: ADME, organism-based; conditions: iv, read-out: Clp; summary of the method: as §4
[13] = Plasma clearance after i.v. dosing at 1 mg/kg, p.o. dosing at 1 mg/kg. In solution of PEG 400/water in monkey; format: ADME, organism-based; conditions: cercopithecidae, iv, read-out: Clp
[14] = Volume of distribution after i.v. dosing at 1 mg/kg, p.o. dosing at 1 mg/kg. In solution of PEG 400/water in dog; format: ADME, organism-based, Canis lupus familiaris; conditions: in vivo, iv
[15] = Volume of distribution after i.v. dosing at 2 mg/kg, p.o. dosing at 10 mg/kg. In solution of PEG 400/water in rat; format: ADME, organism-based; conditions: in vivo, iv; summary of the method: as §4
[16] = Volume of distribution after i.v. dosing at 1 mg/kg, p.o. dosing at 1 mg/kg. In solution of PEG 400/water in monkey; format: ADME, organism-based; conditions: cercopithecidae, in vivo, iv
[17] = Oral bioavailability after i.v. dosing at 1 mg/kg, p.o. dosing at 1 mg/kg. In solution of PEG 400/water in dog; format: ADME, organism-based, Canis lupus familiaris; conditions: in vivo
[18] = Oral bioavailability after i.v. dosing at 2 mg/kg, p.o. dosing at 10 mg/kg. In solution of PEG 400/water in rat; format: ADME, organism-based; conditions: in vivo; summary of the method: as §4
[19] = Oral bioavailability after i.v. dosing at 1 mg/kg, p.o. dosing at 1 mg/kg. In solution of PEG 400/water in monkey; format: ADME, organism-based; conditions: cercopithecidae, in vivo
[20] = Half life after i.v. dosing at 1 mg/kg, p.o. dosing at 1 mg/kg. In solution of PEG 400/water in dog; format: ADME, organism-based, Canis lupus familiaris; conditions: in vivo
[21] = Half life after i.v. dosing at 2 mg/kg, p.o. dosing at 10 mg/kg. In solution of PEG 400/water in rat; format: ADME, organism-based; conditions: in vivo; summary of the method: as §4
[22] = Half life after i.v. dosing at 1 mg/kg, p.o. dosing at 1 mg/kg. In solution of PEG 400/water in monkey; format: ADME, organism-based; conditions: cercopithecidae, in vivo

T1 sequence (P41594 whole entry): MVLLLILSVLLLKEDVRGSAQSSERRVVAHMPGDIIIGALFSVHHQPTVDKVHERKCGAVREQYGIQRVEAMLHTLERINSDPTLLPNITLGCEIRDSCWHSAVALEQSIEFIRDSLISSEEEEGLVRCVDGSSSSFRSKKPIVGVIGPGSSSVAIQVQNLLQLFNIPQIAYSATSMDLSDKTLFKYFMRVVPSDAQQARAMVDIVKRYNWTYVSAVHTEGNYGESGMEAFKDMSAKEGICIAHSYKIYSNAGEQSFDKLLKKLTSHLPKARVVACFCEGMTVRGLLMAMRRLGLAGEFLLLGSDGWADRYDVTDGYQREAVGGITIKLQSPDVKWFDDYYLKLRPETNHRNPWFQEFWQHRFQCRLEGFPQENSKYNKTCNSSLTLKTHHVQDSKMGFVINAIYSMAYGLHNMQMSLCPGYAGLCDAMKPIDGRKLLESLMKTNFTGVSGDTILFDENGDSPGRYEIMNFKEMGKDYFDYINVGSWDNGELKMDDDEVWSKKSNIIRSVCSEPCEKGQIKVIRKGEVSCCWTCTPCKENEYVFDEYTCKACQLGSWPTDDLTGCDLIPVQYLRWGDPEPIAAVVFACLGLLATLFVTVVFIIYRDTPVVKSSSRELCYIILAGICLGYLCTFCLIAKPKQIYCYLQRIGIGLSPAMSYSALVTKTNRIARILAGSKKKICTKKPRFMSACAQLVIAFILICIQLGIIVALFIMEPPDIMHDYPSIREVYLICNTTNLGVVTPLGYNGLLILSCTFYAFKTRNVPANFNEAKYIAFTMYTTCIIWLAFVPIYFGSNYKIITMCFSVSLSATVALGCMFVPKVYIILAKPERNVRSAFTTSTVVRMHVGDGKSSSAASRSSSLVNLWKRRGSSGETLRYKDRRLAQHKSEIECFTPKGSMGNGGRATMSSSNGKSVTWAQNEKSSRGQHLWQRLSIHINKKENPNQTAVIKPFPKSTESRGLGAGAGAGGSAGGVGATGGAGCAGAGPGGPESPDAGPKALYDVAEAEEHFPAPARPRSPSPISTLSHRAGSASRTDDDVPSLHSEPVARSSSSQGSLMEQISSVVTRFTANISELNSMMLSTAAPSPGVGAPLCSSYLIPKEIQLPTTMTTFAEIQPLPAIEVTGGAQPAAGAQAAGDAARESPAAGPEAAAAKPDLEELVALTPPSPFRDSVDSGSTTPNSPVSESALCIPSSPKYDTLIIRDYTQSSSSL

| IC50 [1] | Ki [2] | Occupancy [3] | concentration at 1 h [4] | concentration at 1 h [5] | SMILES | further results |
| --- | --- | --- | --- | --- | --- | --- |
| 22 nM | 30 nM | 58% | 4.9 µM | 3.5 µM | CN(c1cccnc1)c1cc(F)cc(-n2nnc(-c3ccccn3)n2)c1 | – |
| 3.9 nM | – | 97% | 9.7 µM | 8.7 µM | N#Cc1cc(F)cc(-n2nnc(-c3ccccn3)n2)c1 | – |
| 1580 nM | – | – | – | – | c1ccc(-c2nnn(-c3ccccc3Oc3cccnc3)n2)nc1 | – |
| 17 nM | 38 nM | 43% | 2.7 µM | 0.9 µM | Fc1cc(Cc2cccnc2)cc(-n2nnc(-c3ccccn3)n2)c1 | – |
| 2860 nM | 633 nM | – | – | – | c1ccc(Oc2cccc(-n3nnc(-c4ccccn4)n3)c2)nc1 | – |
| 1460 nM | 617 nM | – | – | – | c1ccc(Oc2cccc(-n3nnc(-c4ccccn4)n3)c2)cc1 | – |
| 73 nM | 186 nM | 96% | 12 µM | 13 µM | N#Cc1cccc(-n2nnc(-c3ccccn3)n2)c1 | – |
| – | – | – | – | – | c1ccc(-c2nnn(-c3cccc(Oc4ccncc4)c3)n2)nc1 | Ki [6]: Not Active; IC50 [7]: Not Active |
| 737 nM | 633 nM | – | – | – | c1ccc(-c2nnn(-c3ccc(Oc4cccnc4)cc3)n2)nc1 | – |
| 13 nM | 16 nM | 83% | 1.5 µM | 3.4 µM | Fc1cc(Sc2cccnc2)cc(-n2nnc(-c3ccccn3)n2)c1 | – |
| 124 nM | 29 nM | – | – | – | Fc1cc(Nc2cccnc2)cc(-n2nnc(-c3ccccn3)n2)c1 | – |
| 30 nM | 59 nM | 60% | – | – | c1ccc(-c2nnn(-c3cccc(Oc4cccnc4)c3)n2)nc1 | – |
| 16 nM | 25 nM | – | – | – | Fc1cc(-n2nnc(-c3ccccn3)n2)cc(-n2ccc3cccnc32)c1 | – |
| 6.7 nM | 12 nM | – | 6.7 µM | 7.4 µM | Fc1cc(Oc2cccnc2)cc(-n2nnc(-c3ccccn3)n2)c1 | clearance [8]: 14 mL/min/kg; Cmax [9]: 1.4 µM; Cmax [10]: 11 µM; Cmax [11]: 0.3 µM; clearance [12]: 21 mL/min/kg; clearance [13]: 7.7 mL/min/kg; Vd [14]: 1.5 L/kg; Vd [15]: 22 L/kg; Vd [16]: 0.7 L/kg; bioavailability [17]: 54%; bioavailability [18]: 100%; bioavailability [19]: 27%; half-life [20]: 2.3 h; half-life [21]: 2.7 h; half-life [22]: 2.5 h |
